Measurements: ChEMBL document CHEMBL1212938, “Inhibition of mycobacterial replication by pyrimidines possessing various C-5 functionalities and related 2'-deoxynucleoside analogues using in vitro and in vivo models” (J Med Chem, 2010)
Values after ≈ are worked out from the molar mass of the structure shown. Active and inactive are the calls of the source. The calls are words filed in the database; no cut-off is given here.

What was measured:
[1] = test system: Mycobacterium tuberculosis; experiment: Antitubercular activity against Mycobacterium tuberculosis H37Ra after 6 days by microplate alamar blue assay; format: functional; conditions: 144 h
Outline: (§1)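 MABA run in 7H9GC medium, with drug diluted from DMSO stocks made at 100× the highest final concentration. Final levels were 100, 50, 10, 5, 2.5 and 1 μg/mL in triplicate, and the experiment was done three times. Inoculum was 2.5 × 10⁵ CFU/mL final. Alamar Blue plus Tween-80 was added once bacteria-only control wells turned pink, from day 6 on, and plates were read visually and by fluorescence after 24 h. Visual MIC is the lowest concentration preventing the blue-to-pink change. Mean percent inhibition was taken relative to bacteria-only and medium-only wells.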

[2] = test system: Mycobacterium tuberculosis; experiment: Antitubercular activity against Mycobacterium tuberculosis H37Ra at 100 ug/ml after 6 days by microplate alamar blue assay; format: functional; conditions: 144 h; outline: as §1
[3] = test system: Mycobacterium tuberculosis; experiment: Antitubercular activity against Mycobacterium tuberculosis H37Ra at 50 ug/ml after 6 days by microplate alamar blue assay; format: functional; conditions: 144 h; outline: as §1
[4] = test system: Mycobacterium tuberculosis; experiment: Antitubercular activity against Mycobacterium tuberculosis H37Ra at 10 ug/ml after 6 days by microplate alamar blue assay; format: functional; conditions: 144 h; outline: as §1
[5] = test system: Mycobacterium tuberculosis; experiment: Antitubercular activity against Mycobacterium tuberculosis H37Ra at 5 ug/ml after 6 days by microplate alamar blue assay; format: functional; conditions: 144 h; outline: as §1
[6] = Cytotoxicity against human HuH7 cells assessed as cell viability after 2 days by XTT assay; format: cell-based, Huh-7; conditions: for CC50 at 48 h: HuH7 cells
Outline: (§2)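 Huh-7 cells seeded at 1 × 10⁵ cells/well and left to attach 6-8 h. Medium then replaced with compound at 200, 100, 50, 10 or 1 μg/mL, with a DMSO control, and incubated 2 days at 37 °C. Viability by XTT, absorbance read at 450-500 nm.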

[7] = Cytotoxicity against human HuH7 cells assessed as cell viability at 200 ug/ml after 2 days by XTT assay; format: cell-based; conditions: huh-7, 48 h; outline: as §2
[8] = Cytotoxicity against human HuH7 cells assessed as cell viability at > 200 ug/ml after 2 days by [3H]thymidine incorporation assay; format: cell-based; conditions: huh-7, 48 h
[9] = test system: Staphylococcus aureus; experiment: Antibacterial activity against Staphylococcus aureus at 100 ug/ml after 16 to 20 hrs by broth microdilution method; format: functional, organism-based
[10] = test system: Staphylococcus epidermidis; experiment: Antibacterial activity against Staphylococcus epidermidis at 100 ug/ml after 16 to 20 hrs by broth microdilution method; format: functional, organism-based
[11] = test system: Enterococcus faecalis; experiment: Antibacterial activity against Enterococcus faecalis at 100 ug/ml after 16 to 20 hrs by broth microdilution method; format: functional, organism-based
[12] = test system: Bacillus subtilis; experiment: Antibacterial activity against Bacillus subtilis at 100 ug/ml after 16 to 20 hrs by broth microdilution method; format: functional, organism-based
[13] = test system: Streptococcus pneumoniae; experiment: Antibacterial activity against Streptococcus pneumoniae at 100 ug/ml after 16 to 20 hrs by broth microdilution method; format: functional, organism-based
[14] = test system: Streptococcus pyogenes; experiment: Antibacterial activity against Streptococcus pyogenes at 100 ug/ml after 16 to 20 hrs by broth microdilution method; format: functional, organism-based
[15] = test system: Listeria monocytogenes; experiment: Antibacterial activity against Listeria monocytogenes at 100 ug/ml after 16 to 20 hrs by broth microdilution method; format: functional, organism-based
[16] = test system: Salmonella typhimurium; experiment: Antibacterial activity against Salmonella Typhimurium at 100 ug/ml after 16 to 20 hrs by broth microdilution method; format: functional, organism-based; conditions: Salmonella enterica subsp. enterica serovar Typhimurium
[17] = test system: Escherichia coli; experiment: Antibacterial activity against Escherichia coli at 100 ug/ml after 16 to 20 hrs by broth microdilution method; format: functional, organism-based
[18] = test system: Proteus vulgaris; experiment: Antibacterial activity against Proteus vulgaris at 100 ug/ml after 16 to 20 hrs by broth microdilution method; format: functional, organism-based
[19] = test system: Pseudomonas aeruginosa; experiment: Antibacterial activity against Pseudomonas aeruginosa at 100 ug/ml after 16 to 20 hrs by broth microdilution method; format: functional, organism-based
[20] = test system: Mycobacterium tuberculosis; experiment: Antitubercular activity against Mycobacterium tuberculosis H37Ra infected in BALB/c mouse assessed as reduction of CFU counts in lungs at 50 mg/kg, ip administered 5 days after infection for 25 days measured after 3 days last dose; format: functional, organism-based; set-up: dose 50 mg/kg
Outline: (§3)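 Female BALB/c mice, 5–6 weeks old, were infected iv via the tail vein with about 2.5 × 10⁵ CFU of H37Ra in PBS, 5 per group. From day 5, drug was given ip at 50 mg/kg, 5 days/week, for 25 treatment days, in 10% DMSO–saline or poly(ethylene glycol) methyl ether. Controls received diluent only. Three days after the last dose, lung, liver and spleen homogenates were plated on 7H11 agar at 37 °C for up to 4 weeks. Colony counts were done blinded.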

[21] = test system: Mycobacterium tuberculosis; experiment: Antitubercular activity against Mycobacterium tuberculosis H37Ra infected in BALB/c mouse assessed as reduction of CFU counts in liver at 50 mg/kg, ip administered 5 days after infection for 25 days measured after 3 days last dose; format: functional, organism-based; set-up: dose 50 mg/kg; outline: as §3
[22] = test system: Mycobacterium tuberculosis; experiment: Antitubercular activity against Mycobacterium tuberculosis H37Ra infected in BALB/c mouse assessed as reduction of CFU counts in spleen at 50 mg/kg, ip administered 5 days after infection for 25 days measured after 3 days last dose; format: functional, organism-based; set-up: dose 50 mg/kg; outline: as §3
[23] = test system: Mus musculus; experiment: Toxicity in Mycobacterium tuberculosis H37Ra infected in BALB/c mouse assessed as adverse effect at 50 mg/kg, ip administered 5 days after infection for 25 days; format: organism-based; set-up: dose 50 mg/kg, route intraperitoneal; conditions: in vivo
Outline: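 BALB/c mice infected with H37Ra were given 50 mg/kg ip in 10% DMSO–saline from day 5 post-infection, 5 days/week, over 25 treatment days. They were monitored for weight loss and behavioural changes and examined by gross necropsy after euthanasia.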

[24] = test system: Mycobacterium tuberculosis; experiment: Antitubercular activity against Mycobacterium tuberculosis H37Ra at 1 ug/ml after 6 days by microplate alamar blue assay; format: functional; conditions: 144 h; outline: as §1
[25] = test system: Mycobacterium tuberculosis; experiment: Antitubercular activity against Mycobacterium tuberculosis H37Ra at 2.5 to 5 ug/ml after 6 days by microplate alamar blue assay; format: functional; outline: as §1
[26] = test system: Staphylococcus epidermidis; experiment: Antibacterial activity against Staphylococcus epidermidis after 16 to 20 hrs by broth microdilution method; format: functional
Outline: (§4)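 Broth microdilution MIC. Exponentially growing bacteria diluted in sterile liquid medium to a final inoculum of 1 × 10⁴ CFU/mL, cultured with serial compound dilutions for 16-20 h. MIC taken as the lowest inhibitory concentration.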

[27] = test system: Staphylococcus aureus; experiment: Antibacterial activity against Staphylococcus aureus after 16 to 20 hrs by broth microdilution method; format: functional; outline: as §4
[28] = test system: Streptococcus pyogenes; experiment: Antibacterial activity against Streptococcus pyogenes after 16 to 20 hrs by broth microdilution method; format: functional; outline: as §4
[29] = test system: Enterococcus faecalis; experiment: Antibacterial activity against Enterococcus faecalis after 16 to 20 hrs by broth microdilution method; format: functional; outline: as §4
[30] = test system: Listeria monocytogenes; experiment: Antibacterial activity against Listeria monocytogenes after 16 to 20 hrs by broth microdilution method; format: functional; outline: as §4

SMILES	MIC50 [1]	inhibition at 100 µg/mL [2]	inhibition at 50 µg/mL [3]	inhibition at 10 µg/mL [4]	inhibition at 5 µg/mL [5]	CC50 at 48 h [6]	Activity [7]	Activity [8]	Activity [9]	Activity [10]	Activity [11]	Activity [12]	Activity [13]	Activity [14]	Activity [15]	Activity [16]	Activity [17]	Activity [18]	Activity [19]	Activity [20]	other results
CCCCCc1ccc(C#Cc2c[nH]c(=O)[nH]c2=O)cc1	10 µg/mL (≈ 35.4 µM)	90%	50%	50%	0%	> 100 µg/mL	Non-toxic	Non-toxic	inactive	inactive	inactive	inactive	inactive	inactive	inactive	inactive	inactive	inactive	inactive	–	–
O=c1[nH]cc(C#Cc2ccccn2)c(=O)[nH]1	5 µg/mL (≈ 23.5 µM)	90%	70%	60%	50%	> 100 µg/mL	Non-toxic	Non-toxic	inactive	inactive	inactive	inactive	inactive	inactive	inactive	inactive	inactive	inactive	inactive	Active	Activity [21]: Active; Activity [22]: Active; Activity [23]: Non-toxic
C(C#Cc1ccccn1)#Cc1ccccn1	< 1 µg/mL	100%	100%	100%	–	–	Non-toxic	Non-toxic	inactive	inactive	inactive	inactive	inactive	inactive	inactive	inactive	inactive	inactive	inactive	–	inhibition at 1 µg/mL [24]: 80%
CCCc1ccc(C#Cc2c[nH]c(=O)[nH]c2=O)cc1	< 10 µg/mL	90%	55%	55%	0%	> 100 µg/mL	Non-toxic	Non-toxic	inactive	inactive	inactive	inactive	inactive	inactive	inactive	inactive	inactive	inactive	inactive	–	–
O=c1[nH]c(=O)n([C@H]2C[C@H](O)[C@@H](CO)O2)cc1C#Cc1ccccn1	2.5 µg/mL (≈ 7.59 µM)	90%	78%	68%	–	–	Non-toxic	Non-toxic	inactive	inactive	inactive	inactive	inactive	inactive	inactive	inactive	inactive	inactive	inactive	–	inhibition (INH) [25]: 50%
NNC(=O)c1ccncc1 [ISONIAZID]	< 1 µg/mL	–	–	–	–	–	–	–	–	–	–	–	–	–	–	–	–	–	–	–	inhibition at 1 µg/mL [24]: 100%
CO[C@H]1/C=C/O[C@@]2(C)Oc3c(C)c(O)c4c(O)c(c(/C=N/N5CCN(C)CC5)c(O)c4c3C2=O)NC(=O)/C(C)=C\C=C\[C@H](C)[C@H](O)[C@@H](C)[C@@H](O)[C@@H](C)[C@H](OC(C)=O)[C@@H]1C [RIFAMPIN]	< 1 µg/mL	–	–	–	–	–	–	–	–	–	–	–	–	–	–	–	–	–	–	–	inhibition at 1 µg/mL [24]: 100%
Nc1nc(=O)n([C@H]2C[C@H](O)[C@@H](CO)O2)cc1C#Cc1ccccn1	2.5 µg/mL (≈ 7.61 µM)	90%	90%	70%	–	–	Non-toxic	Non-toxic	inactive	inactive	inactive	inactive	inactive	inactive	inactive	inactive	inactive	inactive	inactive	Active	inhibition (INH) [25]: 50%; Activity ([6]; huh-7, 48 h): Non-toxic; Activity [21]: Active; Activity [22]: Active; Activity [23]: Non-toxic
CCCCCC#Cc1c[nH]c(=O)[nH]c1=O	–	–	–	–	–	–	–	–	–	–	–	inactive	inactive	–	–	inactive	inactive	inactive	inactive	–	MIC90 [26]: 10 µg/mL (≈ 48.5 µM); MIC90 [27]: 50 µg/mL (≈ 242 µM); MIC90 [28]: 50 µg/mL (≈ 242 µM); MIC90 [29]: 50 µg/mL (≈ 242 µM); MIC90 [30]: 50 µg/mL (≈ 242 µM)
N[C@@H]1CONC1=O [CYCLOSERINE]	5 µg/mL (≈ 49 µM)	–	–	67%	50%	–	–	–	–	–	–	–	–	–	–	–	–	–	–	Active	Activity [21]: Active; Activity [22]: Active
